The text below walks through data of ChEMBL document CHEMBL3994580, “A novel class of α-glucosidase and HMG-CoA reductase inhibitors from Ganoderma leucocontextum and the anti-diabetic properties of ganomycin I in KK-Ay mice” (Eur J Med Chem, 2017).

Structures are written as SMILES. The source made the active and inactive calls. The calls are words filed in the database; no cut-off is given here.

Series [1] in a line: Inhibition of baker's yeast alpha-glucosidase using p-nitrophenyl alpha-D-glucopyranoside as substrate preincubated for 10 mins followed by substrate addition measured for 15 mins. Further details: species or system Saccharomyces cerevisiae. The essentials: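 Baker's yeast α-glucosidase with pNPG, read at 405 nm. Control contained phosphate buffer in place of compound, and blank contained buffer in place of enzyme.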

Series [2] can be described thus: Inhibition of maltase in rat small intestinal mucosa assessed as reduction in glucose production using maltose as substrate measured after 40 mins by glucose oxidase assay. A digest of the protocol: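 Rat small intestinal mucosa enzyme. Compound in DMSO mixed with substrate (maltose, sucrose or pNPG) and enzyme in 0.1 M phosphate buffer pH 6.9, incubated 40 min. Glucose released measured by glucose oxidase kit at 550 nm. Blank lacked enzyme, control lacked compound. Percent inhibition calculated from blank-corrected OD.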

The subject of the next series is Saccharomyces cerevisiae. Briefly: Non-competitive inhibition of baker's yeast alpha-glucosidase using varying levels of p-nitrophenyl alpha-D-glucopyranoside as substrate preincubated for 10 mins followed by substrate addition measured for 15 mins by Lineweaver-Burk plot analysis. The essentials: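 Kinetics with inhibitor at 0.3 to 1 μM against α-glucosidase. pNPG at 2, 4, 6 and 8 μM. Initial velocities measured with and without inhibitor, and inhibition type assigned from Michaelis-Menten and Lineweaver-Burk plots.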

The subject of series [3] is Mus musculus. Briefly: Acute toxicity in mouse assessed as convulsion up to […], po up to 14 days. Type of series: organism-based. The note with it: in vivo, 336 h.
Series [4] deals with Mus musculus. Briefly: Antidiabetic activity in KK-Ay diabetic mouse model assessed as reduction in blood glucose level after 4 hrs fasting at 1 to 5 mg/kg/day administered via oral gavage once daily measured on day 3 post dose. Type of series: functional, organism-based. A digest of the protocol:
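KK-Ay mice on high-fat diet, gavaged once daily (1 or 5 mg/kg; rosiglitazone 10 mg/kg). Blood glucose monitored sequentially after 4 h fasting. Mean ± SEM, n = 8, compared with the KK-Ay model group.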

For series [5], the system named is Mus musculus. The experiment in a line: Toxicity in KK-Ay diabetic mouse model assessed as decrease in body weight at 1 to 5 mg/kg/day administered via oral gavage once daily measured every 3 days post two weeks of compound treatment. Type of series: organism-based. Conditions: in vivo, 72 h. The essentials: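 In high-fat-fed KK-Ay mice gavaged once daily for 21 days, individual body weight and cage food consumption were recorded every 3 days. Mean ± SEM, n = 8.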

In series [6] the test system is Mus musculus. The experiment in a line: Antidiabetic activity in KK-Ay diabetic mouse model assessed as reduction in blood glucose level at 1 to 5 mg/kg/day administered via oral gavage once daily for 21 days by oral sucrose tolerance test. Type of series: functional, organism-based. The essentials: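 Oral sucrose tolerance test on day 20 of once-daily gavage treatment in high-fat-fed KK-Ay mice. Blood glucose followed over time, and the AUC was calculated. Mean ± SEM, n = 8.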

For series [7], the system named is Mus musculus. Briefly: Antidiabetic activity in KK-Ay diabetic mouse model assessed as reduction in serum insulin level at 1 to 5 mg/kg/day administered via oral gavage once daily for 21 days. Type of series: functional, organism-based. A digest of the protocol:
(§1)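 Male KK-Ay mice (8 weeks old) on high-fat diet with water ad libitum, dosed by gavage once daily for 21 days (1 or 5 mg/kg test; rosiglitazone 10 mg/kg); female C57BL/6J mice as normal controls. Blood collected at study end. Serum lipids, insulin and glucose measured per cited method. ISI calculated from fasting blood glucose and fasting insulin. Mean ± SEM, n = 7-8.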

In series [8] the test system is Mus musculus. The experiment in a line: Antidiabetic activity in KK-Ay diabetic mouse model assessed as increase in insulin sensitivity index at 1 to 5 mg/kg/day administered via oral gavage once daily for 21 days. Format: functional, organism-based. A digest of the protocol: as §1
Series [9] relates to Mus musculus. Briefly: Antidiabetic activity in KK-Ay diabetic mouse model assessed as reduction in blood glucose level at 5 mg/kg/day administered via oral gavage once daily measured on day 19 at 30 to 60 mins post insulin challenge by insulin tolerance test. Format: functional, organism-based. A digest of the protocol:
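ITT on day 19 of treatment: after 4 h fasting, insulin 0.6 U·kg-1 given intraperitoneally. Glycaemia was sampled from the tail tip before and at set times after injection, and the AUC was computed. Mean ± SEM, n = 8.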

The test system of series [10] is Mus musculus. Briefly: Hypolipidemic activity in KK-Ay diabetic mouse model assessed as reduction in serum LDL-C level at 1 to 5 mg/kg/day administered via oral gavage once daily for 21 days. Format: functional, organism-based. The essentials:
as §1

Series [11] concerns Mus musculus. Briefly: Hypoglycemic activity in KK-Ay diabetic mouse model assessed as increase in liver hepatic glycogen level at 1 to 5 mg/kg/day administered via oral gavage once daily for 4 weeks. Type of series: functional, organism-based.
Series [12] concerns Mus musculus. Briefly: Decrease in lipid droplet accumulation in liver in KK-Ay diabetic mouse model at 5 mg/kg/day administered via oral gavage once daily for 21 days by haematoxylin and eosin staining based microscopic or morphometric method. Format: functional, organism-based. The essentials: (§2)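 At study end, liver and abdominal white adipose tissue were fixed in 10% formaldehyde PBS (pH 7.4), paraffin-embedded, sectioned and stained with haematoxylin/eosin. Sections were assessed by microscopy or morphometry at 20×.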

The test system of series [13] is Mus musculus. The experiment in a line: Decrease in size of adipocytes in abdominal white adipose tissue in KK-Ay diabetic mouse model at 5 mg/kg/day administered via oral gavage once daily for 21 days by haematoxylin and eosin staining based microscopic or morphometric method. Format: functional, organism-based. A digest of the protocol:
as §2

In series [14] the test system is Mus musculus. The experiment in a line: Acute toxicity in mouse assessed as coma up to 3 g/kg, po up to 14 days. The note with it: in vivo, 336 h.
Series [15] has as its system Mus musculus. Briefly: Acute toxicity in mouse assessed as effect on sleep up to 3 g/kg, po up to 14 days. Conditions: in vivo, 336 h.
Series [16] has as its system Mus musculus. The experiment in a line: Acute toxicity in mouse assessed as changes in nature of stool up to 3 g/kg, po up to 14 days. The note with it: in vivo, 336 h.

The IC50 is the concentration at which inhibition is half-maximal. As for `CC(C)=CCC/C(C)=C/CCC1=C[C@H](c2cc(O)ccc2O)OC1=O`, the concentration for half-maximal inhibition (IC50) in series [1] stood at 300 nM; in series [2], 3600 nM. The inhibition entry in the series with Saccharomyces cerevisiae was “Active”. Besides, the Activity entry with Mus musculus [3] was “Non-Toxic”; in the series with Mus musculus [5] it was “Toxic”; in the series with Mus musculus [14], “Non-Toxic”; in the series on Mus musculus [15], “Non-Toxic”; with Mus musculus [16], “Non-Toxic”. Moreover, the result in the series on Mus musculus [4], in the series on Mus musculus [6], in the series on Mus musculus [7], with Mus musculus [8], in the series with Mus musculus [9] and in the series with Mus musculus [10] was Active. The result with Mus musculus [11], in the series on Mus musculus [12] and with Mus musculus [13] was Active.
